ChEMBL document CHEMBL1123647, “(+)-cis-8-Hydroxy-1-methyl-2-(di-n-propylamino)tetralin: a potent and highly stereoselective 5-hydroxytryptamine receptor agonist” (1987)

Legend:
Format in all cases: functional
Details in all cases: sc
Rattus norvegicus [1] = assay: Effective dose required for half maximal decrease of 5-HTP formation after subcutaneous administration of compound in limbic tissue of rat brain
Method in brief: (§1)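 Reserpinized rats (reserpine 5 mg/kg ip, in glucose solution with a little acetic acid). Compounds were dissolved in saline, pH near neutral, and given sc. Brain 5-HTP was measured by HPLC with electrochemical detection. ED50 is the dose giving a half-maximal decrease of 5-HTP formation in that brain part, from a dose-response curve of five to six dose levels, n = 3-4.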

Rattus norvegicus [2] = assay: Effective dose required for half maximal decrease of DOPA accumulation after subcutaneous administration in striatum tissue of rat brain
Method in brief: (§2)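 Reserpinized rats (reserpine 5 mg/kg ip) received compound in saline sc. Brain DOPA was measured by HPLC with electrochemical detection. ED50 is the dose giving a half-maximal decrease of DOPA formation, from a dose-response curve of three to five dose levels, n = 3. Maximal reduction was taken as 65% of control for limbic tissue and 80% for striatum.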

Rattus norvegicus [3] = assay: Effective dose required for half maximal decrease of 5-HTP formation after subcutaneous administration of compound in hemispheres (cortex) for rat brain; method in brief: as §1
Rattus norvegicus [4] = assay: Effective dose required for half maximal decrease of 5-HTP formation after subcutaneous administration of compound in striatum tissue of rat brain; method in brief: as §1
Rattus norvegicus [5] = assay: Effective dose required for half maximal decrease of DOPA accumulation after subcutaneous administration in limbic tissue of rat brain; method in brief: as §2

Structure (SMILES)	ED50 (Rattus norvegicus [1]) [µmol/kg]	ED50 (Rattus norvegicus [2]) [µmol/kg]	ED50 (Rattus norvegicus [3]) [µmol/kg]	ED50 (Rattus norvegicus [4]) [µmol/kg]	ED50 (Rattus norvegicus [5]) [µmol/kg]
CCCN(CCC)[C@@H]1CCc2cccc(O)c2C1	0.061	> 45	0.077	0.065	> 45
CCCN(CCC)[C@@H]1CCc2cccc(O)c2[C@H]1C	> 50	> 50	> 50	> 50	> 50
CCCN(CCC)[C@@H]1CCc2cccc(OC)c2[C@@H]1C	0.53	1.88	0.77	0.6	1.71
CCCN(CCC)[C@@H]1CCc2cccc(O)c2[C@@H]1C.Cl		> 50			> 50
CCCN(CCC)[C@@H]1CCc2cccc(OC)c2[C@H]1C	> 50	> 50	> 50	> 50	> 50
